{
  "source": "ChEMBL document CHEMBL5360562",
  "about": "(Eur J Med Chem, 2023)",
  "key": {"Acinetobacter baumannii [1]": {"system": "Acinetobacter baumannii", "assay": "Potentiation of Clarithromycin antibacterial activity against Acinetobacter baumannii AB5075 assessed as clarithromycin MIC at 30 uM incubated for 16 hrs by broth microdilution method", "type": "functional"}, "Acinetobacter baumannii [2]": {"system": "Acinetobacter baumannii", "assay": "Potentiation of Clarithromycin antibacterial activity against Acinetobacter baumannii AB5075 assessed as clarithromycin MIC at 7.5 uM incubated for 16 hrs by broth microdilution method", "type": "functional"}, "Acinetobacter baumannii [3]": {"system": "Acinetobacter baumannii", "assay": "Potentiation of Clarithromycin antibacterial activity against Acinetobacter baumannii AB5075 assessed as clarithromycin MIC at 5 uM incubated for 16 hrs by broth microdilution method", "type": "functional"}, "Acinetobacter baumannii [4]": {"system": "Acinetobacter baumannii", "assay": "Potentiation of Clarithromycin antibacterial activity against Acinetobacter baumannii AB5075 assessed as fold reduction in clarithromycin MIC at 7.5 uM incubated for 16 hrs by broth microdilution method", "type": "functional", "how_it_was_run": "(§1)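 Checkerboard-style potentiation by broth microdilution. 6 h day cultures in CAMHB diluted to 5×10^5 CFU/mL. Adjuvant added from 10 mM DMSO stock at fixed concentration throughout. […] Controls: antibiotic alone, adjuvant alone, media only. Incubated stationary at 37 °C for 16 h. MIC is lowest concentration with no visible growth; fold reduction taken against the antibiotic-alone lane.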"}, "Acinetobacter baumannii [5]": {"system": "Acinetobacter baumannii", "assay": "Potentiation of Clarithromycin antibacterial activity against Acinetobacter baumannii AB5075 assessed as clarithromycin MIC at 10 uM incubated for 16 hrs by broth microdilution method", "type": "functional"}, "Acinetobacter baumannii [6]": {"system": "Acinetobacter baumannii", "assay": "Potentiation of Clarithromycin antibacterial activity against Acinetobacter baumannii AB5075 assessed as fold reduction in clarithromycin MIC at 10 uM incubated for 16 hrs by broth microdilution method", "type": "functional", "how_it_was_run": "as §1"}, "[7]": {"assay": "Antiproliferative against human HepG2 cells assessed as reduction in cell viability incubated for 24 hrs by XTT assay", "type": "toxicity, cell-based"}, "Acinetobacter baumannii [8]": {"system": "Acinetobacter baumannii", "assay": "Potentiation of Clarithromycin antibacterial activity against Acinetobacter baumannii AB5075 assessed as clarithromycin MIC at 2.5 uM incubated for 16 hrs by broth microdilution method", "type": "functional"}, "Acinetobacter baumannii [9]": {"system": "Acinetobacter baumannii", "assay": "Potentiation of Clarithromycin antibacterial activity against Acinetobacter baumannii AB5075 assessed as clarithromycin MIC at 1.5 uM incubated for 16 hrs by broth microdilution method", "type": "functional", "how_it_was_run": "as §1"}, "Acinetobacter baumannii [10]": {"system": "Acinetobacter baumannii", "assay": "Potentiation of Clarithromycin antibacterial activity against Acinetobacter baumannii AB967 assessed as clarithromycin MIC at 10 uM incubated for 16 hrs by broth microdilution method", "type": "functional"}, "Acinetobacter baumannii [11]": {"system": "Acinetobacter baumannii", "assay": "Potentiation of Clarithromycin antibacterial activity against Acinetobacter baumannii AB3560 assessed as clarithromycin MIC at 10 uM incubated for 16 hrs by broth microdilution method", "type": "functional"}, "Acinetobacter baumannii [12]": {"system": "Acinetobacter baumannii", "assay": "Potentiation of Clarithromycin antibacterial activity against Acinetobacter baumannii AB3785 assessed as clarithromycin MIC at 10 uM incubated for 16 hrs by broth microdilution method", "type": "functional"}, "Acinetobacter baumannii [13]": {"system": "Acinetobacter baumannii", "assay": "Potentiation of Clarithromycin antibacterial activity against Acinetobacter baumannii AB5711 assessed as clarithromycin MIC at 10 uM incubated for 16 hrs by broth microdilution method", "type": "functional"}, "Acinetobacter baumannii [14]": {"system": "Acinetobacter baumannii", "assay": "Potentiation of Azithromycin antibacterial activity against Acinetobacter baumannii AB5075 assessed as azithromycin MIC at 30 uM incubated for 16 hrs by broth microdilution method", "type": "functional"}, "Acinetobacter baumannii [15]": {"system": "Acinetobacter baumannii", "assay": "Potentiation of Azithromycin antibacterial activity against Acinetobacter baumannii AB5075 assessed as azithromycin MIC at 20 uM incubated for 16 hrs by broth microdilution method", "type": "functional"}, "Acinetobacter baumannii [16]": {"system": "Acinetobacter baumannii", "assay": "Potentiation of Azithromycin antibacterial activity against Acinetobacter baumannii AB5075 assessed as azithromycin MIC at 7.5 uM incubated for 16 hrs by broth microdilution method", "type": "functional"}, "Acinetobacter baumannii [17]": {"system": "Acinetobacter baumannii", "assay": "Potentiation of Azithromycin antibacterial activity against Acinetobacter baumannii AB5075 assessed as azithromycin MIC at 2.5 uM incubated for 16 hrs by broth microdilution method", "type": "functional"}, "Acinetobacter baumannii [18]": {"system": "Acinetobacter baumannii", "assay": "Potentiation of erythromycin antibacterial activity against Acinetobacter baumannii AB5075 assessed as erythromycin MIC at 20 uM incubated for 16 hrs by broth microdilution method", "type": "functional"}, "Acinetobacter baumannii [19]": {"system": "Acinetobacter baumannii", "assay": "Potentiation of erythromycin antibacterial activity against Acinetobacter baumannii AB5075 assessed as erythromycin MIC at 5 uM incubated for 16 hrs by broth microdilution method", "type": "functional"}, "Acinetobacter baumannii [20]": {"system": "Acinetobacter baumannii", "assay": "Potentiation of rifampicin antibacterial activity against Acinetobacter baumannii AB5075 assessed as rifampicin MIC at 30 uM incubated for 16 hrs by broth microdilution method", "type": "functional"}, "Acinetobacter baumannii [21]": {"system": "Acinetobacter baumannii", "assay": "Potentiation of rifampicin antibacterial activity against Acinetobacter baumannii AB5075 assessed as rifampicin MIC at 20 uM incubated for 16 hrs by broth microdilution method", "type": "functional"}, "Acinetobacter baumannii [22]": {"system": "Acinetobacter baumannii", "assay": "Potentiation of rifampicin antibacterial activity against Acinetobacter baumannii AB5075 assessed as rifampicin MIC at 7.5 uM incubated for 16 hrs by broth microdilution method", "type": "functional", "how_it_was_run": "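A. baumannii AB5075 6 h day cultures in CAMHB subcultured to 5×10^5 CFU/mL; adjuvant added from 10 mM DMSO stock at fixed concentration, then rifampicin (DMSO) twofold serially diluted in adjuvant-containing broth. Antibiotic-alone and adjuvant-alone control lanes.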"}, "Klebsiella pneumoniae [23]": {"system": "Klebsiella pneumoniae", "assay": "Antibacterial activity against Klebsiella pneumoniae ATCC BAA-2146 assessed as inhibition of bacterial growth incubated for 16 hrs by broth microdilution method", "type": "functional", "how_it_was_run": "(§2)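 Standalone MIC by broth microdilution. 6 h day cultures in cation-adjusted Mueller-Hinton broth (CAMHB) diluted to 5×10^5 CFU/mL. Compound added from 10 mM DMSO stock to 200 μM (highest concentration), then twofold serial dilution. Incubated stationary at 37 °C for 16 h.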"}, "Pseudomonas aeruginosa [24]": {"system": "Pseudomonas aeruginosa", "assay": "Antibacterial activity against Pseudomonas aeruginosa PAO1 assessed as inhibition of bacterial growth incubated for 16 hrs by broth microdilution method", "type": "functional", "how_it_was_run": "as §2, with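 “h. OD600 read; MIC is lowest concentration with <10% growth versus positive control.” for “h.”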"}, "Escherichia coli [25]": {"system": "Escherichia coli", "assay": "Antibacterial activity against Escherichia coli ATCC 25922 assessed as inhibition of bacterial growth incubated for 16 hrs by broth microdilution method", "type": "functional", "how_it_was_run": "as §2"}, "Klebsiella pneumoniae [26]": {"system": "Klebsiella pneumoniae", "assay": "Potentiation of Clarithromycin antibacterial activity against Klebsiella pneumoniae ATCC BAA-2146 assessed as clarithromycin MIC at 10 uM incubated for 16 hrs by broth microdilution method", "type": "functional"}, "Klebsiella pneumoniae [27]": {"system": "Klebsiella pneumoniae", "assay": "Potentiation of Clarithromycin antibacterial activity against Klebsiella pneumoniae ATCC BAA-2146 assessed as clarithromycin MIC at 7.5 uM incubated for 16 hrs by broth microdilution method", "type": "functional"}, "Pseudomonas aeruginosa [28]": {"system": "Pseudomonas aeruginosa", "assay": "Potentiation of Clarithromycin antibacterial activity against Pseudomonas aeruginosa PAO1 assessed as clarithromycin MIC at 30 uM incubated for 16 hrs by broth microdilution method", "type": "functional"}, "Escherichia coli [29]": {"system": "Escherichia coli", "assay": "Potentiation of Clarithromycin antibacterial activity against Escherichia coli ATCC 25922 assessed as clarithromycin MIC at 2.5 uM incubated for 16 hrs by broth microdilution method", "type": "functional", "how_it_was_run": "as §1"}, "[30]": {"assay": "Metabolic stability in human liver microsomes assessed as parent compound remaining in presence of NADPH measured at 1 hr by UV-UPLC analysis", "type": "ADME, Microsome"}},
  "data": [
    {"smiles": "Cl.Cl.Nc1nc(-c2ccc(NC(=O)Nc3cccc(-c4c[nH]c(N)n4)c3F)cc2F)c[nH]1", "values": [
      {"measurement": "MIC", "setting": "Acinetobacter baumannii [1]", "result": "≤ 0.062", "unit": "µg/mL"},
      {"measurement": "MIC", "setting": "Acinetobacter baumannii [2]", "result": "≤ 0.062", "unit": "µg/mL"},
      {"measurement": "MIC", "setting": "Acinetobacter baumannii [3]", "result": "≤ 0.062", "unit": "µg/mL"},
      {"measurement": "fold change (FC)", "setting": "Acinetobacter baumannii [4]", "result": ">=512"},
      {"measurement": "MIC", "setting": "Acinetobacter baumannii [5]", "result": "≤ 0.062", "unit": "µg/mL"},
      {"measurement": "fold change (FC)", "setting": "Acinetobacter baumannii [6]", "result": ">=512"},
      {"measurement": "IC50 at 24 h", "setting": "[7]", "result": 208, "unit": "µg/mL"},
      {"measurement": "MIC", "setting": "Acinetobacter baumannii [8]", "result": 0.125, "unit": "µg/mL"},
      {"measurement": "MIC", "setting": "Acinetobacter baumannii [9]", "result": 2, "unit": "µg/mL"},
      {"measurement": "MIC", "setting": "Acinetobacter baumannii [10]", "result": "≤ 0.062", "unit": "µg/mL"},
      {"measurement": "MIC", "setting": "Acinetobacter baumannii [11]", "result": "≤ 0.062", "unit": "µg/mL"},
      {"measurement": "MIC", "setting": "Acinetobacter baumannii [12]", "result": "≤ 0.062", "unit": "µg/mL"},
      {"measurement": "MIC", "setting": "Acinetobacter baumannii [13]", "result": "≤ 0.062", "unit": "µg/mL"},
      {"measurement": "MIC", "setting": "Acinetobacter baumannii [14]", "result": "≤ 0.062", "unit": "µg/mL"},
      {"measurement": "MIC", "setting": "Acinetobacter baumannii [15]", "result": "≤ 0.062", "unit": "µg/mL"},
      {"measurement": "MIC", "setting": "Acinetobacter baumannii [16]", "result": 0.5, "unit": "µg/mL"},
      {"measurement": "MIC", "setting": "Acinetobacter baumannii [17]", "result": 32, "unit": "µg/mL"},
      {"measurement": "MIC", "setting": "Acinetobacter baumannii [18]", "result": "≤ 0.062", "unit": "µg/mL"},
      {"measurement": "MIC", "setting": "Acinetobacter baumannii [19]", "result": 0.5, "unit": "µg/mL"},
      {"measurement": "MIC", "setting": "Acinetobacter baumannii [20]", "result": 0.001, "unit": "µg/mL"},
      {"measurement": "MIC", "setting": "Acinetobacter baumannii [21]", "result": 0.001, "unit": "µg/mL"},
      {"measurement": "MIC", "setting": "Acinetobacter baumannii [22]", "result": 0.015, "unit": "µg/mL"},
      {"measurement": "MIC", "setting": "Klebsiella pneumoniae [23]", "result": "> 200", "unit": "µM"},
      {"measurement": "MIC", "setting": "Pseudomonas aeruginosa [24]", "result": 256, "unit": "µM"},
      {"measurement": "MIC", "setting": "Escherichia coli [25]", "result": 12.5, "unit": "µM"},
      {"measurement": "MIC", "setting": "Klebsiella pneumoniae [26]", "result": 2, "unit": "µg/mL"},
      {"measurement": "MIC", "setting": "Klebsiella pneumoniae [27]", "result": 16, "unit": "µg/mL"},
      {"measurement": "MIC", "setting": "Pseudomonas aeruginosa [28]", "result": 0.5, "unit": "µg/mL"},
      {"measurement": "MIC", "setting": "Escherichia coli [29]", "result": 32, "unit": "µg/mL"},
      {"measurement": "Stability", "setting": "[30]", "result": 87, "unit": "%"}
    ]}
  ]
}
